Compound activity: PubChem BioAssay, Broad Institute
dFosB act-1: activators of delta FosB homodimer, primary screen, biochemical, fluorescence polarization, TAMRA-CDK5 oligo, single point | Protein FosB (Mus musculus), P13346 | purified delta FosB; percent of positive-control signal above neutral wells | activation, % at 25 µM | 340,000 tested, 0.99% active;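 active = mean activation above about 17%, with every replicate also reaching it, limit read from the data, passing the limit was not always enough; inconclusive = only one of the two conditions met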
Target sequence (P13346 whole entry, looked up): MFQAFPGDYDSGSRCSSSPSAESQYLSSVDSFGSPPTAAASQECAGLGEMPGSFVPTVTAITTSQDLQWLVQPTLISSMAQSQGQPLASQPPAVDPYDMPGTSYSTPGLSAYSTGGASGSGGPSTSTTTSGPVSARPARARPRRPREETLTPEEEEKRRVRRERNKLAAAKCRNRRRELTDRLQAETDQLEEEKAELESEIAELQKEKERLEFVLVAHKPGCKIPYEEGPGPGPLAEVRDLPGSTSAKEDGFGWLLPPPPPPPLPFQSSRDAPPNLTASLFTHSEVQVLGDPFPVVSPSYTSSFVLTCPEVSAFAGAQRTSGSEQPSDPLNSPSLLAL
CAL PDZ FP-1: untagged CAL PDZ binding inhibitors, primary screen, biochemical, fluorescence polarization, HTS | Golgi-associated PDZ and coiled-coil motif-containing protein (Homo sapiens), Q9HD26 | purified CAL PDZ, TMR-peptide fluorescence polarization, 1 h | inhibition, % at 24.9 µM | 300,000 tested, 0.92% active | AID 602252, 2012;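 active = mean inhibition of at least 30% with at least half of replicates also reaching 30%; inconclusive = no clear call, values can overlap the other calls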
CAL PDZ FP-2: CAL PDZ peptide-binding inhibitors, primary screen, biochemical, fluorescence polarization, Cer-tagged CAL PDZ, HTS | inhibition, % at 20 µM | purified CAL PDZ, TMR-peptide fluorescence polarization, 1 h | 330,000 tested, 0.02% active;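 active = highest replicate inhibition of at least 40%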
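System: tagged CAL PDZ domain. Schedule: 1 h room-temperature incubation prior to read. Signal: fluorescence polarization (mP). Measure: percent inhibition from loss of millipolarization.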
CDK5 inh: inhibitors of human CDK5/p35 kinase, primary screen, biochemical, single concentration; 330,000 tested, 0.01% active; Recombinant CDK5/p35, ADP-Glo luminescence, 60 min; inhibition, % at 10 µM;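 active = highest replicate inhibition of at least 50% and at least 75% of replicates reaching 50%; inconclusive = only one of the two criteria met; inactive = both criteria failed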
S100A4 MyoIIA: inhibitors of S100A4-myosin IIA peptide binding, primary screen, biochemical, fluorescence polarization, TAMRA-MyoIIA peptide; AID 652163, 2013; Protein S100-A4 (Homo sapiens), P26447; inhibition, % at 10.7 µM; 360,000 tested, 0.14% active;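 active = mean inhibition of at least 70% across replicates, with every replicate also reaching that level; inconclusive = mean inhibition reaches 70% but some replicates fall short; inactive = mean inhibition below 70%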
Target sequence (P26447 whole entry, looked up): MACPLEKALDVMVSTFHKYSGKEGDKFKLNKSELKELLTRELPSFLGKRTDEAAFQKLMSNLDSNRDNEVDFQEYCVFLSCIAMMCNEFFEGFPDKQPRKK
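incubation = readout 5 min after mixing, signal stable up to 60 min | system = S100A4 monomer protein | buffer or medium = HEPES pH 7.2 with CaCl2, KCl, NaCl, DTT, Triton | benchmarks = neutral control DMSO, positive control TFP | also added = fluorescent myosin IIA peptide, 5 nM | compound dosing = one concentration per compound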
Statin myotox sup: suppressors of statin myotoxicity in C2C12 myotubes, primary screen, cell-based, single point, plate reader; C2C12 myotubes + simvastatin, ATP luminescence, 48 h; scaled: DMSO 0, geranylgeraniol control 100; rescue of ATP level, % at 7.49 µM; 330,000 tested, 0.78% active; AID 602340, 2012;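 active = mean ATP rescue above about 67%, or every replicate alone reaching that limit, limit read from the data, passing the limit was not always enough; inconclusive = no clear call, values can overlap the other calls; inactive = mean under the limit and some replicate under it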;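 note: myotubes were challenged with 10 µM simvastatin during compound exposure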
dFosB act-2: activators of mouse delta FosB DNA binding, confirmation, biochemical, fluorescence polarization, TAMRA-CDK5 oligo, cherry-picked samples. shares compounds with dFosB act-1. purified delta FosB; normalised: neutral wells 0, positive control 100. activation, % at 24.9 µM. 2,400 tested, under 10 active. AID 588690, 2011;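 active = highest replicate activation at or above 34% and every replicate reaching that threshold; inconclusive = meets only one of the two criteria; inactive = meets neither criterion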;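 note: higher polarization means more probe DNA bound by delta FosB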
Of the large screens only hits and unclear results are named; the others gave an inactive call (follow-up assays come after a bar, where shown). Rows were chosen to be rich in hits. Some 2% of all compounds tested hit in one or more screens of this group.

Cc1cc(=O)[nH]c(N/N=C/c2c(C)nn(-c3ccc(F)cc3)c2Cl)n1	dFosB act-1 46 | dFosB act-2 inactive
CC(C)Cn1c(N)c(/C=N/NC(=O)c2ccc(Cl)cc2)c(=O)n(C)c1=O	dFosB act-1 18.8 (no result: CAL PDZ FP-1) | dFosB act-2 inactive
COCC#Cc1ccc2c(c1)O[C@@H](CN(C)CC1CCCC1)[C@H](C)CN([C@H](C)CO)S2(=O)=O	none (no result: dFosB act-1, CAL PDZ FP-1, CAL PDZ FP-2, CDK5 inh)
C/C(=N\Nc1nc2ccccc2[nH]1)c1ccc([N+](=O)[O-])cc1	dFosB act-1 21 | dFosB act-2 inactive
CCN(CC)S(=O)(=O)c1ccc(Cl)c(NC(=O)c2cc(Cl)cc(Cl)c2)c1	dFosB act-1 54 (no result: CAL PDZ FP-1, Statin myotox sup) | dFosB act-2 inactive
Cc1ccc(CNc2ccc3nnc(-c4ccccc4)n3n2)cc1	dFosB act-1 23.4 | dFosB act-2 inactive
O=C(Nc1cccc2c1CCCC2)C1CCCN(S(=O)(=O)c2cccc3nonc23)C1 (stereo not given)	dFosB act-1 24 (no result: S100A4 MyoIIA, Statin myotox sup) | dFosB act-2 inactive
O=C(CC1S/C(=N/N=C/c2cccs2)NC1=O)Nc1ccccc1F (stereo not given)	dFosB act-1 32 (no result: Statin myotox sup) | dFosB act-2 inactive
CCN(c1ccccc1)S(=O)(=O)c1ccc(C(=O)N(CCCN(C)C)c2nc3cc4c(cc3s2)OCO4)cc1	dFosB act-1 29 | dFosB act-2 inactive
COc1ccc(S(=O)(=O)Nc2cccc3c2O[C@H](CN(C)C(=O)Nc2c(C)noc2C)[C@@H](C)CN([C@H](C)CO)C3=O)cc1	none
Cc1cc(N/N=C/c2ccccc2Cl)nc(NCc2ccccc2)n1	dFosB act-1 51 (no result: S100A4 MyoIIA, Statin myotox sup) | dFosB act-2 inactive
CC(C)CNC(=S)N1CCC(NC(=O)c2ccco2)CC1	none (no result: Statin myotox sup)
O=C(Cn1cnc2sc(-c3ccccc3)cc2c1=O)NCc1ccccc1	dFosB act-1 32 (no result: CAL PDZ FP-1, S100A4 MyoIIA) | dFosB act-2 inactive
COc1ccc(C#Cc2ccc3c(c2)O[C@H](CN(C)C(C)=O)[C@H](C)CN([C@@H](C)CO)S3(=O)=O)cc1	none (no result: dFosB act-1, CAL PDZ FP-1, CAL PDZ FP-2, CDK5 inh)
O=C(N1CCCCC1)[C@@]1(Cc2ccccc2)COC(c2ccc(OCCCO)cc2)=N1	none (no result: dFosB act-1, CAL PDZ FP-1, CAL PDZ FP-2, CDK5 inh, Statin myotox sup)
CC(OC(=O)c1cccc(S(=O)(=O)N2CCN(C)CC2)c1)C(=O)Nc1ccc(C(N)=O)cc1 (stereo not given)	none
Cc1cc(C(F)(F)F)c(C#N)c(SCC(=O)Nc2nc3cc(Br)ccc3s2)n1	dFosB act-1 37.5 (no result: Statin myotox sup) | dFosB act-2 inactive
COc1ccc(/C=N/NS(=O)(=O)c2ccccc2)cc1OC	none
O=C(Nc1nc2c(s1)CCCC2)c1ccc(S(=O)(=O)N2CCCc3ccccc32)cc1	none (no result: S100A4 MyoIIA, Statin myotox sup)
COCCN(C(=O)COc1ccccc1)c1nnc(-c2cccnc2)s1	dFosB act-1 32.4 (no result: CAL PDZ FP-2, S100A4 MyoIIA) | dFosB act-2 inactive
Cc1ccc(CNC(=O)c2ccc(NC(=O)CCS(=O)(=O)c3cccs3)cc2)cc1	dFosB act-1 20 (no result: S100A4 MyoIIA) | dFosB act-2 inactive
C[C@H]1CN([C@@H](C)CO)C(=O)c2cc(NC(=O)Nc3cccc4ccccc34)ccc2O[C@@H]1CN(C)Cc1ccc(-c2ccccc2)cc1	dFosB act-1 38 | dFosB act-2 inactive
O=C(Cn1cnc2c(nnn2-c2cccc(Cl)c2)c1=O)NCc1ccccc1	dFosB act-1 68 (no result: CAL PDZ FP-1) | dFosB act-2 inactive
OC(CNCc1ccc2c(c1)OCO2)COc1ccc(F)cc1 (stereo not given)	none
O=c1[nH]c(SCc2ccc(F)cc2)nc2c1cnn2-c1ccc(F)cc1	dFosB act-1 35.0 (no result: CAL PDZ FP-1) | dFosB act-2 inactive
CC(=O)Nc1ccc(NC(=O)C2Cc3c(-c4ccc(Cl)cc4)ccnc3O2)cc1 (stereo not given)	none (no result: dFosB act-1, CAL PDZ FP-1, CAL PDZ FP-2, CDK5 inh)
CCn1ccnc1CN1CCc2c([nH]c3ccccc23)C1CC(C)C (stereo not given)	none (no result: CAL PDZ FP-1, Statin myotox sup)
Cc1ccc(NC(=O)C2CC(=O)n3c(nc4ccccc43)N2)cc1C (stereo not given)	dFosB act-1 31 (no result: Statin myotox sup) | dFosB act-2 inactive
O=C(Nc1cccc2ccccc12)/C(=C/c1cccc([N+](=O)[O-])c1)NC(=O)c1cccs1	dFosB act-1 24 (no result: S100A4 MyoIIA, Statin myotox sup) | dFosB act-2 inactive
COC(=O)C1=C(C)N(Cc2ccccc2)C(=O)N[C@H]1c1cccs1	none
CN1[C@H](C(=O)NCCc2ccccc2)[C@@H](CO)[C@@H]2Cn3c(ccc(-c4ccncc4)c3=O)[C@@H]21	none (no result: dFosB act-1, CAL PDZ FP-1, CAL PDZ FP-2, CDK5 inh)
COC(=O)c1c(NC(=O)CSc2ncnc3[nH]ncc23)sc2c1CCC2	dFosB act-1 29 (no result: Statin myotox sup) | dFosB act-2 inactive
O=C(Oc1coc(CSc2nnc(NC(=O)C3CC3)s2)cc1=O)c1ccccc1	dFosB act-1 23.2 (no result: S100A4 MyoIIA, Statin myotox sup) | dFosB act-2 inactive
CCOc1ccc(-c2c(C(=O)N/N=C/c3ccc(C)s3)nnn2-c2nonc2N)cc1	dFosB act-1 58 (no result: S100A4 MyoIIA) | dFosB act-2 inactive
COc1cc(-c2cc(C(=O)Nc3cc(S(=O)(=O)N4CCOCC4)ccc3C)c3ccccc3n2)cc(OC)c1OC	dFosB act-1 43.5 | dFosB act-2 inactive
Brc1ccc(CSc2ncnc3nc[nH]c23)cc1	none (no result: CAL PDZ FP-1)
CC(=O)NC(=O)c1ccc(-c2ccc(Cl)cc2)o1	dFosB act-1 25.7 | dFosB act-2 inactive
CN(C(=O)COC(=O)/C=C/c1ccc2c(c1)OCO2)c1c(N)n(Cc2ccccc2)c(=O)[nH]c1=O	dFosB act-1 53 | dFosB act-2 inactive
Cc1cccc(NC(=O)CN2C(=O)N/C(=C/c3ccc(C)s3)C2=O)c1	dFosB act-1 31 (no result: S100A4 MyoIIA, Statin myotox sup) | dFosB act-2 inactive
Nn1c(Cc2cccc3ccccc23)nnc1SCc1ccccc1	none (no result: Statin myotox sup)
CC(=O)c1sc(NC(=O)CCS(=O)(=O)c2ccc(Cl)cc2)nc1C	dFosB act-1 20.7 (no result: Statin myotox sup) | dFosB act-2 inactive
CCC(C)c1ccccc1N1CC(C(=O)N2CCN(c3ccccc3)CC2)CC1=O (stereo not given)	none (no result: Statin myotox sup)
C[C@H]1CN([C@@H](C)CO)C(=O)c2cc(NC(=O)NC3CCCCC3)ccc2O[C@@H]1CN(C)S(C)(=O)=O	none (no result: dFosB act-1, CAL PDZ FP-1, CAL PDZ FP-2, CDK5 inh)
Cc1cc(Br)cc(Cl)c1OC(=O)c1cnccn1	none
C[C@@H]1CN([C@@H](C)CO)C(=O)Cc2cc(NC(=O)Nc3ccc4c(c3)OCO4)ccc2O[C@@H]1CN(C)C	none (no result: dFosB act-1, CAL PDZ FP-1, CAL PDZ FP-2, CDK5 inh)
CN(C)CCN(C(=O)c1cccc2ccccc12)c1nc2cc3c(cc2s1)OCO3	dFosB act-1 41 | dFosB act-2 inactive
